This is an account of results in ChEMBL document CHEMBL1135968, “The effect of a phosphodiester linking group on albumin binding, blood half-life, and relaxivity of intravascular diethylenetriaminepentaacetato aquo gadolinium(III) MRI contrast agents” (J Med Chem, 2002).

For data set [1], the species on record is Rattus norvegicus. The experiment in a line: Percent of biliary excretion measured in 24 hr in rat. Type of data set: ADME, organism-based, Bile. Particulars: in vivo. The method, boiled down: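 Rats were dosed i.v. at 0.1 mmol/kg with 153Gd-labeled chelate (male Sprague-Dawley, 150-250 g) and housed in metabolic cages to collect urine and feces. They were sacrificed at 24 h. Tissues and excreta were gamma counted, and % injected dose = sample CPM / injected CPM × 100.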

Data set [2] addresses T1, Albumin (Homo sapiens, UniProt P02768). Description: Percentage of compound (0.1 mM) bound to human serum albumin (4.5%). Particulars: 100 µM. The method, boiled down: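 Ultrafiltration, in duplicate. 153Gd-labeled chelate was added to 4.5% HSA to 0.1 mM total Gd. An aliquot was counted, and 400 μL was centrifuged through a 5000 NMWL filter at room temperature (22 ± 1 °C). The unbound fraction came from filtrate counts.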

The species named for data set [3] is Rattus norvegicus. The experiment in a line: Volume of distribution, steady state in rat. Type of data set: ADME, organism-based. As to conditions: in vivo. Put shortly:
(§1)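 Unanesthetized male Sprague-Dawley rats (150-250 g, n = 2-5) received 153Gd-labeled chelate via tail vein catheter at 0.1 mmol/kg. Plasma was separated from heparinized blood and Gd was measured by ICP. Concentration-time data were fitted biexponentially. Elimination half-life = 0.693/β and Vd = dose/B. AUC 0-30 min was computed per animal by the trapezoidal rule. Values are mean ± 1 SD.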

A short description of data set [4]: Relaxivity, measured in phosphate buffer saline (PBS). Type of data set: ADME. Put shortly: (§2)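 T1 was read at 20 MHz (0.47 T) and 37 °C, in triplicate, with recycle delay 5× T1. Five sequential additions of 1–10 mM chelate were titrated into PBS (10 mM phosphate, 150 mM NaCl, pH 7.4) or into 4.5% HSA (fraction V) in PBS. r1 was taken from the titration.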
Data set [5] has as its target T1, Albumin. Description: Observed relaxivity bound to human serum albumin (4.5%). The method, boiled down:
as §2

The nature of data set [6]: Area under plasma 1/T1 versus time curve, 0-30 min. Type of data set: ADME, cell-free. Details: concentration or dose not given beside the values. Put shortly:
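Male Sprague-Dawley rats (150-250 g, n = 2-5, unanesthetized) were given 0.1 mmol/kg 153Gd chelate i.v. by tail vein catheter. Plasma water T1 was measured on a Minispec in triplicate, and plasma Δ1/T1 was followed over time. AUC 0-30 min was calculated per animal by the trapezoidal rule. Values are mean ± 1 SD.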

Data set [7] is filed under the species Rattus norvegicus. The experiment in a line: Elimination of half-life in rat. Type of data set: ADME, organism-based. As to conditions: in vivo. The method, boiled down:
as §1

Data set [8] can be described thus: Area under concentration versus time curve, 0-30 min. Details: time < 0.5 hr. Type of data set: ADME. As to conditions: 0.5 h. Put shortly:
as §1

T1 sequence (P02768 whole entry): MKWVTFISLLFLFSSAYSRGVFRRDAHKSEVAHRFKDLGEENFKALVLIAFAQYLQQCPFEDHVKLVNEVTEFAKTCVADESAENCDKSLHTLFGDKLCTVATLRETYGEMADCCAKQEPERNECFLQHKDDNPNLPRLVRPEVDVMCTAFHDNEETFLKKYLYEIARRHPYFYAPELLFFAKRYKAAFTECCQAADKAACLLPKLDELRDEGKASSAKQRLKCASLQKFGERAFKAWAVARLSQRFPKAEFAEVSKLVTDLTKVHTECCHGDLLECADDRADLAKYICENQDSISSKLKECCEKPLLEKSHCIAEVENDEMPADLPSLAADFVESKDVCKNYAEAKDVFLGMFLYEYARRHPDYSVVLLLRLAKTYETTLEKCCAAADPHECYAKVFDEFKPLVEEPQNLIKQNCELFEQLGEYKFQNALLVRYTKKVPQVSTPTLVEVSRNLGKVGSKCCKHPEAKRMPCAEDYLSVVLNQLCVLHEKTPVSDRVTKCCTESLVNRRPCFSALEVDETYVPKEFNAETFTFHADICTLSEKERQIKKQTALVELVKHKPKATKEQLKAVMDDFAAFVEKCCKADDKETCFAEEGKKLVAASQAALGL

As for “Tris-[N-methyl-D-glucamine]-{(2-(R)-[(2-(1-naphthyl)-ethyl)phosphonooxymethyl]diethylenetriaminepentaacetato)(aquo)-gadolinium (III)}”, the Excretion in the data set filed under Rattus norvegicus [1] is listed as 17%. At Albumin [2], this substance yielded a Bound of 40%. Further, the Vdss – broadly, a proportionality between amount in the body and measured concentration, not a real space – in the data set listed under Rattus norvegicus [3] came to 0.32 L/kg. Also, the Relaxivity in data set [4] amounted to 6 mM⁻¹ s⁻¹. For the same substance, the Observed relaxivity on Albumin [5] amounted to 19.5 mM⁻¹ s⁻¹. For the same substance, the AUC 1/T1 in data set [6] is 94.2 s-1 min. In the data set filed under Rattus norvegicus [7], this substance returned a T1/2 beta of 14.3 min. The same substance registered an AUC conc in data set [8] of 92.8 µM·h.

In the data set listed under Rattus norvegicus [1], “Bis-[N-methyl-D-glucamine]-{(2-((2-naphthyl)methyl)-diethylenetriaminepentaacetato)(aquo)-gadolinium (III)}” had an Excretion of 64.3%. This substance registered a Bound on Albumin [2] of 30%. This substance had a volume of distribution (Vdss) in the data set filed under Rattus norvegicus [3] of 0.44 L/kg. Besides, the Relaxivity in data set [4] was 5.5 mM⁻¹ s⁻¹. The Observed relaxivity on Albumin [5] came to 16.3 mM⁻¹ s⁻¹. In data set [6], this substance registered an AUC 1/T1 of 40.1 s-1 min. The same substance yielded a T1/2 beta in the data set filed under Rattus norvegicus [7] of 6.8 min. Besides, in data set [8], the AUC conc turned out to be 43 µM·h.

Regarding “DIETHYLENETRIAMINEPENTAACETATO AQUO GADOLINIUM (III)”, the Excretion in the data set listed under Rattus norvegicus [1] is recorded as 6.3%. At Albumin [2], this substance came in with a Bound of 0%. The substance also registered a distribution volume (Vdss) in the data set listed under Rattus norvegicus [3] of 0.28 L/kg. The Relaxivity in data set [4] was 4.6 mM⁻¹ s⁻¹. At Albumin [5], this substance had an Observed relaxivity of 4.6 mM⁻¹ s⁻¹. In data set [6], this substance had an AUC 1/T1 of 46.4 s-1 min. This substance also gave a T1/2 beta in the data set filed under Rattus norvegicus [7] of 15.4 min. The AUC conc in data set [8] stood at 104 µM·h.

The substance “Trisodium-{(2-(R)-[(4,4-diphenylcyclohexyl)phosphonooxymethyl]diethylenetriaminepentaacetato)(aquo)-gadolinium (III)}” came in with an Excretion in the data set listed under Rattus norvegicus [1] of 15.8%. On Albumin [2], the Bound stood at 88%. The substance also gave a Vdss in the data set filed under Rattus norvegicus [3] of 0.24 L/kg. Further, the Relaxivity in data set [4] came out at 6.6 mM⁻¹ s⁻¹. In addition, on Albumin [5], the Observed relaxivity was 42 mM⁻¹ s⁻¹. This substance also gave an AUC 1/T1 in data set [6] of 285 s-1 min. Moreover, in the data set filed under Rattus norvegicus [7], the T1/2 beta was found to be 23.1 min. Besides, the AUC conc in data set [8] is 156 µM·h.

The substance “Bis-[N-methyl-D-glucamine]-{(2-(octyldiethylenetriamine)diethylenetriaminepentaacetato)(aquo)-gadolinium (III)}” yielded an Excretion in the data set listed under Rattus norvegicus [1] of 66.9%. Further, the Bound on Albumin [2] worked out at 44%. The substance further gave a distribution volume (Vdss) in the data set listed under Rattus norvegicus [3] of 0.62 L/kg. Moreover, in data set [4], the Relaxivity is 5.9 mM⁻¹ s⁻¹. The same substance returned an Observed relaxivity on Albumin [5] of 20.7 mM⁻¹ s⁻¹. For the same substance, in data set [6], the AUC 1/T1 is 69.7 s-1 min. The substance also returned a T1/2 beta in the data set listed under Rattus norvegicus [7] of 6.2 min. In data set [8], this substance came in with an AUC conc of 51 µM·h.

“Tris-[N-methyl-D-glucamine]-{(2-(R)-[octylphosphonooxymethyl]diethylenetriaminepentaacetato)(aquo)-gadolinium (III)}” had an Excretion in the data set listed under Rattus norvegicus [1] of 17.7%. This substance returned a Bound on Albumin [2] of 54%. Also, in the data set listed under Rattus norvegicus [3], the distribution volume (Vdss) was found to be 0.31 L/kg. This substance also showed a Relaxivity in data set [4] of 6.1 mM⁻¹ s⁻¹. In addition, the AUC 1/T1 in data set [6] is 150 s-1 min. For the same substance, the T1/2 beta in the data set listed under Rattus norvegicus [7] came to 14.3 min. In data set [8], the AUC conc was determined as 99.3 µM·h.
